697 NFkB inh – inhibitors of PMA/ionomycin-induced NF-kB reporter, 697 cells, primary screen, B-cell NF-kB inhibitor project, cell-based, luminescence, uHTS | 697 B-cell NF-kB luciferase reporter, 16 h | inhibition, % at 4 µM | 330,000 tested, 0.33% active | AID 435022, 2010; in the data active means inhibition above about 35%
Jurkat NFkB inh – inhibitors of induced NF-kB luciferase reporter, primary screen, TCR NF-kB activation inhibitor project, cell-based, luminescence, uHTS; 330,000 tested, 0.53% active; Jurkat, PMA/ionomycin-induced NF-kB luciferase reporter; inhibition, % at 4 µM; in the data active means inhibition above about 50%
Lipid droplet – inhibitors of hepatocyte lipid droplet formation, primary screen, imaging, high-throughput imaging, BODIPY stain | AML12 mouse hepatocytes, oleate lipid droplets | inhibition, % at 6.5 µM | 240,000 tested, 0.4% active | AID 1656, 2009;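 active means lipid droplet intensity inhibited by at least 50%, with more than 500 cells counted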
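Material – mouse AML12 hepatocyte cell line, fixed after treatment · Compound dosing – one dose, 6.5 µM compound · Times – compound with oleate, overnight · Measured by – Image-based BODIPY and DAPI two-channel analysis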
Gli-Sufu antag – Gli-Sufu pathway antagonists, primary screen, luciferase luminescence, Sufu-KO-LIGHT cells, uHTS; Sufu-KO-LIGHT fibroblasts, Gli luciferase reporter luminescence; inhibition, % at 5 µM; 340,000 tested, 0.74% active; AID 588413, 2011;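 active means inhibition above about 55%, limit read from the data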;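 further: 0% = DMSO-treated cells and 100% = wells with medium but no cells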
iPSC survival up – enhancers of single-cell hiPSC survival, primary screen, ATPlite luminescence; 360,000 tested, 0.044% active; survival enhancement, % at 20 µM; 100% = ROCK inhibitor wells, 0% = DMSO; in the data active means survival enhancement above about 18%;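 further: cells exposed to compounds for 16 hours before the ATP read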
H9c2 TAG inh – inhibitors of triacylglycerol accumulation, primary screen, cell-based, uHTS, fluorescence, H9c2; H9c2 cells, Nile Red lipid (TAG) fluorescence; cells loaded with 200 µM oleic acid; 230,000 tested, 0.66% active; inhibition, % at 12.5 µM; AID 651582, 2012;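 active means pattern-corrected inhibition of lipid staining of at least 50% with the nuclear-stain viability signal not falling by more than 50%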;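 further: 0% = DMSO wells and 100% = triacsin C control wells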
Jurkat NFkB conf – PMA/ionomycin-induced NF-kB reporter inhibitors, Jurkat retest, confirmation, T-cell NF-kB inhibitor project, cell-based, luminescence, single concentration; shares compounds with Jurkat NFkB inh; Jurkat NF-kB luciferase, 16 h; inhibition, % at 4 µM; 2,700 tested, 27% active; AID 435020, 2010;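 active means inhibition reaching about 45% at 4 µM in either replicate, limit read from the data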;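 further: plate controls were PMA/ionomycin stimulated DMSO wells for no effect and unstimulated DMSO wells for full effect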
An asterisk follows results filed as active; . = no result given. Rows were chosen to be rich in hits. Some 1.8% of all compounds tested hit in one or more screens of this group.

SMILES | 697 NFkB inh | Jurkat NFkB inh | Lipid droplet | Gli-Sufu antag | iPSC survival up | H9c2 TAG inh | Jurkat NFkB conf
COCCCNC(=O)c1ccc2c(=O)n(CC3CCCO3)c(=S)[nH]c2c1 (stereo unspecified) | 18 | -7 | . | -10 | -1 | . | .
O=C1CC(c2ccccc2Br)c2cc3c(cc2N1)CCC3 (stereo unspecified) | -47 | 55* | -6 | . | . | . | 12
O=C(OCC#CCSc1nnc(-c2cccc3ccccc23)o1)c1cccc2[nH]ccc12 | -3 | -4 | . | -8 | 0 | 0 | .
C=CCn1c2ccccc2c(=O)c2cc(C#CC3(O)CCCCC3)ccc21 | -231 | -277 | -2 | -28 | -5 | -3 | -89
C[C@H]1CN(C2CCCCC2)C(=O)[C@@H]1CC(=O)Nc1ccc(Br)cc1 | . | . | . | . | 1 | -1 | .
CCOc1ccc(NC(=O)/C=C/c2ccccc2)c([N+](=O)[O-])c1 | -51 | -10 | -21 | -63 | 1 | . | .
O=C(CNCc1ccccc1)Nc1ccc(Cl)cc1 | -16 | -39 | . | -20 | 1 | . | .
CCc1ccc(N2C(=O)C(Cl)=C(Nc3ccc(C(=O)N4CCCC4)cc3)C2=O)cc1 | -117 | 83* | . | 2 | -4 | 18 | 88*
Cc1c(CC(=O)NCCC(=O)O)c(=O)oc2cc3oc4c(c3cc12)CCCC4 | 17 | 16 | -26 | 7 | 0 | . | .
Cc1ccc(-n2cc(C(=O)c3ccc(F)cc3)nn2)cc1Cl | -247 | -179 | . | 9 | 0 | 3 | -73
CC(=O)N1CCC(C(=O)N2CCN(S(=O)(=O)c3cccs3)CC2)CC1 | -8 | -8 | 2 | 13 | 0 | 0 | .
O=C(Cc1ccc(Cl)cc1)Nc1ccc(-c2cc3ccccc3oc2=O)c(Cl)c1 | -41 | 59* | -14 | -17 | -2 | . | 28
Oc1ccc(C[C@@H]2CNCCN2CCc2cc(C(F)(F)F)cc(C(F)(F)F)c2)cc1 | -8 | 16 | . | 9 | -2 | . | .
COc1cccc(CNC(=O)c2cc(S(=O)(=O)N3CCCC3)cn2C)c1 | 7 | 0 | -20 | . | -1 | -17 | .
O=C(c1cc2c(ccc3ccccc32)o1)N1CCCCC1 | -200 | -156 | 1 | -95 | -1 | 9 | -120
C[C@@H]1CN([C@H](C)CO)C(=O)CCCn2nncc2CO[C@H]1CN(C)C(=O)Cc1ccccc1 | . | . | . | . | -1 | -4 | .
CCN(CC)S(=O)(=O)c1cc(C(=O)Nc2cccnc2Cl)ccc1Cl | -2 | -5 | -21 | 0 | 6 | 6 | .
O=C(Nc1ccc(Cl)c(Cl)c1)Nc1ccon1 | -18 | 53* | 3 | -18 | 0 | 13 | 32
Cc1cccn2c(CN[C@H]3CCCCNC3=O)c(C(=O)N3CCOCC3)nc12 | 15 | 6 | -10 | 1 | 0 | 13 | .
CC[C@H](C)C(N)c1cn(C(CCCN=C(N)N)C(=O)N2CCNCC2)nn1 (stereo partly specified) | 3 | -8 | . | -6 | -3 | 5 | .
COc1ccc(S(=O)(=O)N2CCCC2CNC(=O)C(=O)NCCc2ccccc2)cc1 (stereo unspecified) | -32 | 54* | . | -6 | 1 | 19 | 29
CC(=O)c1ccc(N/C=C\C(=O)c2ccc(C)cc2)cc1 | -183 | -102 | -5 | -82 | 0 | -13 | .
COc1ccc(N(S(=O)(=O)c2ccccc2)S(=O)(=O)c2ccccc2)c(N)c1 | -1 | 51* | . | -3 | -3 | -8 | 4
Cc1c(C)c2ccc(OCC(=O)Nc3ccccn3)c(C)c2oc1=O | 9 | 91* | 8 | 51 | -1 | . | 94*
CC1CCN(S(=O)(=O)c2cn(CC(=O)Nc3ccc(C#N)cc3)cn2)CC1 | -3 | -6 | -9 | 4 | 0 | . | .

High-throughput results from PubChem.
